Only some compounds are listed: those with a hit (about 4.3% of all), similar ones and a draw of the others.
FLuc act counter – affects firefly luciferase, flagging false hits in luciferase stimulation screens; P08659; ATPlite luciferase biochemical, luminescence, 10 min; 0 = ATP-free wells, 1 = DMSO control; activation factor at 10 µM; 200,000 tested, under 10 active; AID 1027;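 active = luciferase activation factor, scaled between plate controls, of at least 2 with compound at 10 µM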
Target sequence (P08659 whole entry, looked up): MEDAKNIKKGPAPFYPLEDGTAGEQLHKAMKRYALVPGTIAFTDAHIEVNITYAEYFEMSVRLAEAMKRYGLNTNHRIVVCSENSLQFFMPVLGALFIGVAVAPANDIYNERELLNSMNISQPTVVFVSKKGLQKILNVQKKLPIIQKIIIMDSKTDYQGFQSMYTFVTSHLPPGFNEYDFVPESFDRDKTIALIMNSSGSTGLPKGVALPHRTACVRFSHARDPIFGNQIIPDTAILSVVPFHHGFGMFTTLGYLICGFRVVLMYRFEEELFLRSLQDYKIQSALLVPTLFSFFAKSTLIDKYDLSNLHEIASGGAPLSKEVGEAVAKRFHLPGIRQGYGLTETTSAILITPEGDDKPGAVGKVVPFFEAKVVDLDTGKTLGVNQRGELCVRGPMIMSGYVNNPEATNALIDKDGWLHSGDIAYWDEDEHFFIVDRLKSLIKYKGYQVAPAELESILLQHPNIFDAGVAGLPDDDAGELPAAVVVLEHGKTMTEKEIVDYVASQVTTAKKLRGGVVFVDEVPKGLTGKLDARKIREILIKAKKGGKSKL
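System: cell-free luciferase reagent; medium: PBS as buffer for the ATP substrate; doses: test compounds dosed from 2 mM stocks in 100% DMSO; incubation: 10 min, room temperature; measured by: luminescence from luciferase reaction; read-out: luciferase activation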
STAT1 activator – activators of IFN-gamma induced STAT1 signaling | NIH 3T3 STAT1-luciferase reporter, luminescence; 100% = IFN-gamma alone, no compound | activation (% of control), % at 5.5 µM | hit rate 2.6% among 200,000 | AID 932;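 active = activation above the screen-wide mean activation plus 3 SD, cut at about 130% in these data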
APP 5'UTR act – activates APP 5'UTR luciferase reporter; SH-SY5Y APP 5'UTR luciferase reporter, luminescence; zero percent = DMSO vehicle wells; activation, % at 2 µM; hit rate 1% among 190,000; AID 1276;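 active = activation above a set limit, based on mean plus 3 SD of controls, cut at about 140% in these data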
NF-kB neuron act – compounds increasing NF-kB expression in human neuronal cells; NF-kB reporter expression; active compounds read high; fold change at 12.5 µM; hit rate 1.6% among 190,000; in the data active = fold change above about 3.3
SDO1 yeast rescue – restores growth of sdo1-depleted yeast. S. cerevisiae sdo1-depleted JHY4D growth rescue, OD600 30 h; active compounds read high; pdr5 snq2 efflux-pump mutant strain. hit rate 0.21% among 140,000. z-score at 10 µM;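 active = z-score above 3 at both the 24 hr and the 30 hr optical density reads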
FLuc inhib CS – inhibits firefly luciferase, flagging false hits in luciferase inhibition screens | ATPLite firefly luciferase biochemical luminescence, 10 min | inhibition, % at 10 µM | P08659 | AID 1006 | hit rate 1.5% among 200,000;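 active = inhibition above about 50% when tested at 10 µM, limit read from the data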
Large screens that a line does not name were inactive.

Cc1ccc(NC(=S)Nc2ccc(F)cc2)c(C)c1	none (no result: SDO1 yeast rescue)
CCOc1ccc(Oc2ccc(Cl)cc2N)cc1	none (no result: SDO1 yeast rescue)
O=C(COc1cccnc1[N+](=O)[O-])NCCc1ccc(F)cc1	none (no result: SDO1 yeast rescue)
CCCCCOc1ccc(OC(=O)c2ccncc2)cc1	NF-kB neuron act 3.8
CCOc1ccccc1C(=O)Nc1nnc(SCC(=O)N2CCOCC2)s1	none (no result: SDO1 yeast rescue)
CCCc1nc2sc3c(=O)n(N)cnc3c2c2c1CCCC2	none
Cc1nc2nc(-c3ccccc3)cc(=O)n2[nH]1	FLuc inhib CS 56
CCn1c(C)cc(/C=C2/SC(=S)N(CC(=O)O)C2=O)c1C	FLuc inhib CS 80 (no result: SDO1 yeast rescue)
O=C(Nc1nc2ccccc2s1)c1ccc(F)cc1	APP 5'UTR act 173.4, NF-kB neuron act 8.97, FLuc inhib CS 63.7 (no result: SDO1 yeast rescue)
Cn1cc(CN2CCC(C(=O)N3CCCCC3)CC2)c(-c2ccccc2F)n1	none (no result: SDO1 yeast rescue)
COc1cc(/C=C(\C#N)c2nc3ccccc3n2C)cc(OC)c1O	none (no result: SDO1 yeast rescue)
CCOC(=O)c1sc(NC(C)=O)cc1C	none
O=c1cc(-c2ccccc2)[nH]n1-c1nc2ccccc2[nH]1	none
N#CCn1c(C2CCCCC2)nc2ccccc2c1=O	none
Fc1ccccc1/C=C/c1ccc2ccccc2n1	APP 5'UTR act 196, NF-kB neuron act 6.7, FLuc inhib CS 87
COc1ccccc1C(N)=S	none
O=C(Nc1cccs1)Nc1ccc(F)cc1F	none
COc1ccc(NC(=S)c2ccncc2)cc1	none
CC(C)(C)c1ccc(-c2noc(CCC(=O)NCC3CCCO3)n2)cc1 (configuration not stated)	FLuc inhib CS 64
CCOC(=O)c1c(N)sc(C(=O)Nc2ccccc2F)c1C	APP 5'UTR act 238, NF-kB neuron act 7.4, FLuc inhib CS 75 (no result: SDO1 yeast rescue)
COC(=O)c1ccccc1N(C)S(=O)(=O)c1cc2c(cc1C)OCC(=O)N2	none (no result: SDO1 yeast rescue)
O=C(N/N=C/c1sc(=O)n(-c2ccccc2)c1Cl)c1ccccc1	STAT1 activator 147, FLuc inhib CS 67
C/C(N)=C(/C#N)C(=O)CSc1nnc(-c2ccccc2Br)o1	STAT1 activator 137.5, APP 5'UTR act 198.2, NF-kB neuron act 5.46
Cc1cc(C)c2c(N)c(-c3nc4ccccc4[nH]3)sc2n1	APP 5'UTR act 142.1
N[C@@H](Cc1ccc(O)cc1)c1nnc([C@H](CC(=O)O)NC(=O)C2CCNCC2)o1	none (no result: SDO1 yeast rescue)
CCCC(=O)Nc1ccc(Cl)c(NC(=O)CC)c1	none
CC(C(=O)N1CCN(c2ccc([N+](=O)[O-])cc2)CC1)N1C(=O)C2CC=CCC2C1=O (configuration not stated)	none (no result: NF-kB neuron act, SDO1 yeast rescue)
Cc1ccc(NC(=O)c2cc(-c3ccco3)on2)cc1C	STAT1 activator 131.5
C=C(C)CNC(=O)CCc1nnc(Cc2cccc(C(F)(F)F)c2)o1	STAT1 activator 140.2 (no result: SDO1 yeast rescue)
Cc1c(Cc2ccc3c(c2)OCO3)sc(NC(=O)c2ccccc2)c1C(N)=O	none
CN(C)C(=O)CSc1cccc2cccnc12	NF-kB neuron act 5.1
O=C(Nc1cc(S(=O)(=O)N2CCOCC2)ccc1N1CCOCC1)C1CCCO1 (configuration not stated)	none (no result: SDO1 yeast rescue)
COc1ccc(CCNC(=O)c2cc(-c3ccco3)on2)cc1OC	NF-kB neuron act 4.49 (no result: SDO1 yeast rescue)
O=C(CN1CCN(Cc2ccc(F)cc2)C1=O)NC1CCCC1	none (no result: SDO1 yeast rescue)
Cc1ccc(NC(=O)c2cc(-c3ccco3)on2)cc1	none
Nc1oc2ccc(F)cc2c(=O)c1C=O	none
CC(NCc1ccccc1Cl)C(=O)Nc1ccc(C#N)cc1 (configuration not stated)	none (no result: SDO1 yeast rescue)
O=C(c1cccc(S(=O)(=O)NCCOc2ccccc2)c1)N1CCN(c2ncccn2)CC1	none
Cc1cc2c(C)nc(-c3ccccc3)nc2o1	STAT1 activator 130.0
Nc1ccc(Cl)c(-c2nc3ncccc3o2)c1	none
NC(=O)CCC(NS(=O)(=O)c1ccc(Cl)cc1)C(=O)NCc1ccccc1 (configuration not stated)	none
COc1cccc(NC(=O)C(=O)N2CCOCC2)c1	STAT1 activator 136 (no result: APP 5'UTR act)
CCOC(=O)Cc1nnc(NC(=O)CSc2ncc(-c3ccccc3)nn2)s1	none (no result: SDO1 yeast rescue)
CC(=O)Nc1ccc2oc(-c3ccccc3)nc2c1	STAT1 activator 150, NF-kB neuron act 7.6, FLuc inhib CS 70 (no result: SDO1 yeast rescue)
CC(C)COC(=O)Nc1nnc(Cc2ccccc2)s1	STAT1 activator 133 (no result: SDO1 yeast rescue)
